What was measured:
[1] = molecular target: T1, LiTryS (Leishmania infantum trypanothione synthetase) (Leishmania infantum, UniProt A4I2Z3); experiment: TryS activity end-point assay; type: biochemical; conditions: for IC50: IC50 value, LiTryS, ± 2σ, ∼30 assumed for 50 ± 5% inhibition at 30 µM; for % TryS inhibition at 30 µM, LiTryS: NA = not active (enzyme activity > 95%)
T1 sequence (A4I2Z3 1-652): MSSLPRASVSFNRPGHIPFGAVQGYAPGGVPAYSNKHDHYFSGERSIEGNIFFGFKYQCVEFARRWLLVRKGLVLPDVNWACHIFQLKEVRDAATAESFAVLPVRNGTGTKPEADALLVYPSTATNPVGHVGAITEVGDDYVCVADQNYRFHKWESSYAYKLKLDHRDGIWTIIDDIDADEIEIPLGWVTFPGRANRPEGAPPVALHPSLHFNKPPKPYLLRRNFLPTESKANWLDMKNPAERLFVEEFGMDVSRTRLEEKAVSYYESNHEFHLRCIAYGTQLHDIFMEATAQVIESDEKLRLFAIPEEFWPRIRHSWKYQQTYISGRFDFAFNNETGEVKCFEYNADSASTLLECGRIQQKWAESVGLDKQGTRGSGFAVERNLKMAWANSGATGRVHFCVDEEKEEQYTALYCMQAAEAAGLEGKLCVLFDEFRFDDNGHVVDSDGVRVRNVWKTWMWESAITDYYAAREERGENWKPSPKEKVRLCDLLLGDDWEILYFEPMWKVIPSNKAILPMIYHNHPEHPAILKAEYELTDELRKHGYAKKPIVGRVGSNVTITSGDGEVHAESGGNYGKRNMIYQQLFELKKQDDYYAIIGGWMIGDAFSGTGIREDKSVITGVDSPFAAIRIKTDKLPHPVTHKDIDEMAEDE
Method in brief: (§1)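 Recombinant TryS end-point assay in 100 mM HEPES pH 7.4 with 5 mM DTT, 10 mM MgSO4 and 0.5 mM EDTA. ATP was 150 µM and spermidine 2 mM. GSH was 0.25 mM for LiTryS, 0.05 mM for TbTryS and 0.57 mM for TcTryS. Enzyme started the reaction and BIOMOL Green stopped it after 15 min. A650 was read after 20 min at room temperature. Values were corrected with no-enzyme blanks and for compound interference with phosphate. At least quadruplicates; IC50 is given ± 2σn-1.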

[2] = system: L. braziliensis amastigotes; experiment: Macrophage infection assay, L. braziliensis amastigotes; type: cell-based, Leishmania braziliensis; conditions: for activity at 10 µM: Leishmania braziliensis, Macrophage, read-out: % infection by L. braziliensis at 10 µM; for SI, L. braziliensis amastigotes: selectivity index, macrophage CC50 and amastigote EC50
Method in brief: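 J774 macrophages were plated on coverslips at 1 × 10^5 cells/mL in DMEM with 1% FBS. They were infected with stationary-phase L. braziliensis promastigotes (MHOM/BR/01/BA788; 1:20) for 2 h at room temperature, then 22 h at 35 °C. After washing, cells got test compound (5 or 10 µM, or 10–0.01 µM) in 1% DMSO for 24 h at 37 °C and 5% CO2. Cells were EtOH-fixed and DAPI-stained, and 100–200 macrophages were imaged. % infected cells is relative to DMSO.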

[3] = system: Mouse macrophages from the cell line J774; experiment: Cytotoxicity assay; type: cell-based; conditions: read-out: CC50, macrophages; 24 h, non-infected J774
Method in brief: (§2)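 J774 mouse macrophages were grown in DMEM with 10% FBS and penicillin/streptomycin at 37 °C in humidified 5% CO2. Cells were seeded at 6 × 10^4 cells/mL and exposed the next day for 24 h to test compound at 100 to 0.001 µM (200 µM for one compound). The WST-1 signal was read at A450. % cytotoxicity was calculated against DMSO-treated and untreated cells, and CC50 is given ± σn–1.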

Cytotoxicity assay = type: cell-based, mouse; conditions: mouse, J774 macrophages (ATCC TIB67), non-infected
Method in brief: as §2

TcTryS = molecular target: T2, TcTryS (Trypanosoma cruzi, UniProt Q9GT49); experiment: TryS activity end-point assay; type: biochemical; conditions: IC50 value, TcTryS, ± 2σ; ~30 assumed for 50 ± 5% inhibition at 30 µM
T2 sequence (Q9GT49 1-647): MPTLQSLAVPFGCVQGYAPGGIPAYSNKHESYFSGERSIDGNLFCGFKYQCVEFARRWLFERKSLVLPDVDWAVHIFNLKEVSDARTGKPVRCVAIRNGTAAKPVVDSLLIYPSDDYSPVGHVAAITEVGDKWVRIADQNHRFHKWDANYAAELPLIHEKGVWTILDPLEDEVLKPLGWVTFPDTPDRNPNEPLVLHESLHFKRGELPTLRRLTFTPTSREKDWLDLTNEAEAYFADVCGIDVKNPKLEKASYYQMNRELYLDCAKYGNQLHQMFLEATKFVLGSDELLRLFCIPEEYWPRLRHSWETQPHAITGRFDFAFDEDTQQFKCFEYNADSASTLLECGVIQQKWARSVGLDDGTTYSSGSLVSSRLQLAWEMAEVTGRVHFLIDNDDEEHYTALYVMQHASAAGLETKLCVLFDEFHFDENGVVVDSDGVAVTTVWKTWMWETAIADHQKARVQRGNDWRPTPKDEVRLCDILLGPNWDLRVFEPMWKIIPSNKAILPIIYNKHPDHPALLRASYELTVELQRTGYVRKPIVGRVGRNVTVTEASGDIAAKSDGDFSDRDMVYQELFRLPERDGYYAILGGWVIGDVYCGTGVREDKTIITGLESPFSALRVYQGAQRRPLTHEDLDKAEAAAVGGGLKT
Method in brief: as §1

SMILES | IC50 [1] [µM] | activity at 10 µM ([2]; 24 h) [%] | other results
O=C(CN1C(=O)Cc2c([nH]c3ccc(Br)cc23)-c2ccc(Cl)cc21)NCCO [Compound 13] | 2.3 ± 0.3 |  | 
NCCNC(=O)CN1C(=O)Cc2c([nH]c3ccc(Br)cc23)-c2ccc(Cl)cc21 [Compound 27] |  | 68 ± 1 | cytotoxicity at 24 h, 100 µM (Cytotoxicity assay): 36 ± 1%
O=C(CN1C(=O)Cc2c([nH]c3ccc(Br)cc23)-c2ccc(Cl)cc21)Nc1nncs1 [Compound 16] | ~30 |  | IC50 (TcTryS): 30 µM
O=C(CN1C(=O)Cc2c([nH]c3ccc(Br)cc23)-c2ccc(Cl)cc21)NC(CO)(CO)CO [Compound 14] | 5.2 ± 0.4 |  | 
CC(C)(C)OC(=O)NCCNC(=O)CN1C(=O)Cc2c([nH]c3ccc(Br)cc23)-c2ccc(Cl)cc21 [Compound 29] |  |  | % TryS inhibition at 30 µM, LiTryS [1]: 36.7 ± 5.9%
NC(=O)CN1C(=O)Cc2c([nH]c3ccc(Br)cc23)-c2ccc(Cl)cc21 [Compound 7] | 5.1 ± 0.5 |  | 
O=C(CN1C(=O)Cc2c([nH]c3ccc(Br)cc23)-c2ccc(Cl)cc21)N1CCCCC1 [Compound 24, 9-Bromo-3-chloro-5-[2-oxo-2-(piperidin-1-yl)ethyl]-7,12-dihydrobenzo[2,3]azepino-[4,5-b]indol-6(5H)-one] |  |  | % TryS inhibition at 30 µM, LiTryS [1]: 38.6 ± 1.3%
CNC(=O)CN1C(=O)Cc2c([nH]c3ccc(Br)cc23)-c2ccc(Cl)cc21 [Compound 9] | 0.8 ± 0.1 | 107 ± 2 | cytotoxicity at 24 h, 100 µM (Cytotoxicity assay): 93 ± 4%
NNC(=O)CN1C(=O)Cc2c([nH]c3ccc(Br)cc23)-c2ccc(Cl)cc21 [Compound 8] | 4 ± 0.5 |  | 

Continued, in another order:

IC50 [1] [µM] | SMILES | activity at 10 µM ([2]; 24 h) [%] | other results
2.8 ± 0.7 | O=C(CN1C(=O)Cc2c([nH]c3ccc(Br)cc23)-c2ccc(Cl)cc21)N1CCOCC1 [Compound 26] | 29 ± 3 | SI, L. braziliensis amastigotes [2]: 6; CC50 [3]: 10.2 ± 0.2 µM
0.4 ± 0.1 | NCCCCNC(=O)CN1C(=O)Cc2c([nH]c3ccc(Br)cc23)-c2ccc(Cl)cc21 [Compound 35] | 116 ± 3 | cytotoxicity at 24 h, 100 µM (Cytotoxicity assay): 0%
12.5 ± 0.2 | O=C(CN1C(=O)Cc2c([nH]c3ccc(Br)cc23)-c2ccc(Cl)cc21)N1CCN(c2ncccn2)CC1 [Compound 23] |  | 
0.6 ± 0.1 | O=C(CN1C(=O)Cc2c([nH]c3ccc(Br)cc23)-c2ccc(Cl)cc21)NCCN1CCNCC1 [Compound 32] | 139 ± 2 | cytotoxicity at 24 h, 100 µM (Cytotoxicity assay): 24 ± 3%
3.3 ± 0.1 | O=C(CN1C(=O)Cc2c([nH]c3ccc(Br)cc23)-c2ccc(Cl)cc21)NCCN1CCOCC1 [Compound 30] |  | 
0.8 ± 0.1 | O=C(CN1C(=O)Cc2c([nH]c3ccc(Br)cc23)-c2ccc(Cl)cc21)NCCN1CCCCC1 [Compound 31] |  | % infection by L. braziliensis at 5 µM ([2]; 5 µM, 24 h, relative to infected non-treated macrophages): 49 ± 3 at 5 µM %; SI, L. braziliensis amastigotes [2]: 2; CC50 [3]: 9 ± 1 µM

— article PMC7717452 (Journal of Enzyme Inhibition and Medicinal Chemistry, 2020)
